In ChEMBL document CHEMBL2380295, “Structure-activity studies on the side chain of a simplified analog of aplysiatoxin (aplog-1) with anti-proliferative activity” (Bioorg Med Chem, 2013):

Experiments:
[1] = Growth inhibition of human BSY1 cells after 48 hrs by sulforhodamine B assay; format: functional; settings: BSY-1, 48 h
How it was run: (§1)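 Yamori 39-line human cancer panel, NCI method with modifications. Cells plated in RPMI 1640 plus 5% FBS, attached overnight, then exposed 48 h to compound at 10^-8, 10^-7, 10^-6, 10^-5 and 10^-4 M. Sulforhodamine B staining read at 525 nm; % growth = 100[(T−T0)/(C−T0)] from duplicate-point averages, with T0 the time-zero absorbance. GI50 is the concentration giving 50.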

St-4 = assay: Growth inhibition of human St-4 cells after 48 hrs by sulforhodamine B assay; format: functional; settings: St-4, 48 h; how it was run: as §1
DMS-273 = assay: Growth inhibition of human DMS273 cells after 48 hrs by sulforhodamine B assay; format: functional; settings: DMS-273, 48 h; how it was run: as §1
OVCAR-5 = assay: Growth inhibition of human OVCAR5 cells after 48 hrs by sulforhodamine B assay; format: functional; settings: OVCAR-5, 48 h; how it was run: as §1
[2] = Growth inhibition of human MKN1 cells after 48 hrs by sulforhodamine B assay; format: functional; settings: MKN-1, 48 h; how it was run: as §1
NCI-H460 = assay: Growth inhibition of human NCI-H460 cells after 48 hrs by sulforhodamine B assay; format: functional; settings: NCI-H460, 48 h; how it was run: as §1
[3] = Growth inhibition of human RXF631L cells after 48 hrs by sulforhodamine B assay; format: functional; settings: RXF 631, 48 h; how it was run: as §1
NCI-H522 = assay: Growth inhibition of human NCI-H522 cells after 48 hrs by sulforhodamine B assay; format: functional; settings: NCI-H522, 48 h; how it was run: as §1
DU-145 = assay: Growth inhibition of human DU145 cells after 48 hrs by sulforhodamine B assay; format: functional; settings: DU-145, 48 h; how it was run: as §1
[4] = Growth inhibition of human HBC4 cells after 48 hrs by sulforhodamine B assay; format: functional; settings: HBC4, 48 h; how it was run: as §1
SF-539 = assay: Growth inhibition of human SF539 cells after 48 hrs by sulforhodamine B assay; format: functional; settings: SF-539, 48 h; how it was run: as §1
SNB-78 = assay: Growth inhibition of human SNB78 cells after 48 hrs by sulforhodamine B assay; format: functional; settings: SNB-78, 48 h; how it was run: as §1
[5] = target: T1, Protein kinase C delta type (Homo sapiens, UniProt Q05655); assay: Inhibition of [3H]PDBu binding to PKCdelta-C1A domain peptide (unknown origin)
How it was run: (§2)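 Competitive [3H]PDBu binding used 14 or 40 nM PKCδ C1 peptide and 20 nM [3H]PDBu (19.6 Ci/mmol), in 50 mM Tris-maleate (pH 7.4 at 4 °C) with 50 µg/mL phosphatidylserine, 3 mg/mL bovine γ-globulin and varied inhibitor concentrations. IC50 was taken as 50% inhibition of specific binding. Ki was derived by the Sharkey–Blumberg method.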

HCT-15 = assay: Growth inhibition of human HCT15 cells after 48 hrs by sulforhodamine B assay; format: functional; settings: HCT-15, 48 h; how it was run: as §1
OVCAR-8 = assay: Growth inhibition of human OVCAR8 cells after 48 hrs by sulforhodamine B assay; format: functional; settings: OVCAR-8, 48 h; how it was run: as §1
PC-3 = assay: Growth inhibition of human PC3 cells after 48 hrs by sulforhodamine B assay; format: functional; settings: PC-3, 48 h; how it was run: as §1
[6] = Octanol-water partition coefficient, log P of the compound by HPLC analysis; format: physicochemical
How it was run: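 log P was estimated from HPLC retention, with column dead time measured using unretained formamide.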

SK-OV-3 = assay: Growth inhibition of human SKOV3 cells after 48 hrs by sulforhodamine B assay; format: functional; settings: SK-OV-3, 48 h; how it was run: as §1
U-251 = assay: Growth inhibition of human U251 cells after 48 hrs by sulforhodamine B assay; format: functional; settings: U-251, 48 h; how it was run: as §1
MKN-28 = assay: Growth inhibition of human MKN28 cells after 48 hrs by sulforhodamine B assay; format: functional; settings: MKN-28, 48 h; how it was run: as §1
SF-295 = assay: Growth inhibition of human SF295 cells after 48 hrs by sulforhodamine B assay; format: functional; settings: SF-295, 48 h; how it was run: as §1
KM12 = assay: Growth inhibition of human KM12 cells after 48 hrs by sulforhodamine B assay; format: functional; settings: KM12, 48 h; how it was run: as §1
[7] = Cytotoxicity against human Raji cells assessed as cell viability at 10^-7 M; format: cell-based; settings: read-out: Activity
[8] = Cytotoxicity against human Raji cells assessed as cell viability at 10^-6 M; format: cell-based; settings: read-out: Activity
HCT-116 = assay: Growth inhibition of human HCT116 cells after 48 hrs by sulforhodamine B assay; format: functional; settings: HCT-116, 48 h; how it was run: as §1
NCI-H226 = assay: Growth inhibition of human NCI-H226 cells after 48 hrs by sulforhodamine B assay; format: functional; settings: NCI-H226, 48 h; how it was run: as §1
[9] = Growth inhibition of human HCC2998 cells after 48 hrs by sulforhodamine B assay; format: functional; settings: HCC 2998, 48 h; how it was run: as §1
MDA-MB-231 = assay: Growth inhibition of human MDA-MB-231 cells after 48 hrs by sulforhodamine B assay; format: functional; settings: MDA-MB-231, 48 h; how it was run: as §1
ACHN = assay: Growth inhibition of human ACHN cells after 48 hrs by sulforhodamine B assay; format: functional; how it was run: as §1
NCI-H23 = assay: Growth inhibition of human NCI-H23 cells after 48 hrs by sulforhodamine B assay; format: functional; settings: NCI-H23, 48 h; how it was run: as §1
DMS-114 = assay: Growth inhibition of human DMS114 cells after 48 hrs by sulforhodamine B assay; format: functional; settings: DMS-114, 48 h; how it was run: as §1
MKN-45 = assay: Growth inhibition of human MKN45 cells after 48 hrs by sulforhodamine B assay; format: functional; settings: MKN-45, 48 h; how it was run: as §1
LOX IMVI = assay: Growth inhibition of human LOXIMVI cells after 48 hrs by sulforhodamine B assay; format: functional; how it was run: as §1
MKN-74 = assay: Growth inhibition of human MKN74 cells after 48 hrs by sulforhodamine B assay; format: functional; settings: MKN-74, 48 h; how it was run: as §1
[10] = Growth inhibition of human HBC5 cells after 48 hrs by sulforhodamine B assay; format: functional; settings: HBC5, 48 h; how it was run: as §1
MCF7 = assay: Growth inhibition of human MCF7 cells after 48 hrs by sulforhodamine B assay; format: functional; settings: MCF7, 48 h; how it was run: as §1
Human gammaherpesvirus 4 [11] = assay: Induction of EBV-early antigen expressed in human Raji cells at 10^-6 M after 48 hrs by immunofluorescence assay relative to control; format: organism-based; settings: human gammaherpesvirus 4, raji, 1 µM
How it was run: (§3)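 Raji B-lymphoblastoid cells (5 × 10^5/mL) in RPMI 1640 with 10% FBS, with 4 mM sodium n-butyrate as synergist and test compound at 10^-7 or 10^-6 M (final DMSO 0.4%). Incubated 48 h at 37 °C under 5% CO2. Smears were stained by indirect immunofluorescence using NPC patient serum and FITC anti-human IgG. At least 500 cells counted; % EA-positive recorded; n = 3, SEM.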

A549 = assay: Growth inhibition of human A549 cells after 48 hrs by sulforhodamine B assay; format: functional; settings: A549, 48 h; how it was run: as §1
SNB-75 = assay: Growth inhibition of human SNB75 cells after 48 hrs by sulforhodamine B assay; format: functional; settings: SNB-75, 48 h; how it was run: as §1
[12] = target: T1, Protein kinase C delta type; assay: Inhibition of [3H]PDBu binding to PKCdelta-C1B domain peptide (unknown origin); how it was run: as §2
OVCAR-4 = assay: Growth inhibition of human OVCAR4 cells after 48 hrs by sulforhodamine B assay; format: functional; settings: OVCAR-4, 48 h; how it was run: as §1
OVCAR-3 = assay: Growth inhibition of human OVCAR3 cells after 48 hrs by sulforhodamine B assay; format: functional; settings: OVCAR-3, 48 h; how it was run: as §1
MKN-7 = assay: Growth inhibition of human MKN7 cells after 48 hrs by sulforhodamine B assay; format: functional; settings: MKN-7, 48 h; how it was run: as §1
SF-268 = assay: Growth inhibition of human SF268 cells after 48 hrs by sulforhodamine B assay; format: functional; settings: SF-268, 48 h; how it was run: as §1
HT-29 = assay: Growth inhibition of human HT-29 cells after 48 hrs by sulforhodamine B assay; format: functional; settings: HT-29, 48 h; how it was run: as §1
Human gammaherpesvirus 4 [13] = assay: Induction of EBV-early antigen expressed in human Raji cells at 10^-7 M after 48 hrs by immunofluorescence assay relative to control; format: organism-based; settings: human gammaherpesvirus 4, raji, 0.1 µM; how it was run: as §3

T1 sequence (Q05655 whole entry, the tested form may be a part): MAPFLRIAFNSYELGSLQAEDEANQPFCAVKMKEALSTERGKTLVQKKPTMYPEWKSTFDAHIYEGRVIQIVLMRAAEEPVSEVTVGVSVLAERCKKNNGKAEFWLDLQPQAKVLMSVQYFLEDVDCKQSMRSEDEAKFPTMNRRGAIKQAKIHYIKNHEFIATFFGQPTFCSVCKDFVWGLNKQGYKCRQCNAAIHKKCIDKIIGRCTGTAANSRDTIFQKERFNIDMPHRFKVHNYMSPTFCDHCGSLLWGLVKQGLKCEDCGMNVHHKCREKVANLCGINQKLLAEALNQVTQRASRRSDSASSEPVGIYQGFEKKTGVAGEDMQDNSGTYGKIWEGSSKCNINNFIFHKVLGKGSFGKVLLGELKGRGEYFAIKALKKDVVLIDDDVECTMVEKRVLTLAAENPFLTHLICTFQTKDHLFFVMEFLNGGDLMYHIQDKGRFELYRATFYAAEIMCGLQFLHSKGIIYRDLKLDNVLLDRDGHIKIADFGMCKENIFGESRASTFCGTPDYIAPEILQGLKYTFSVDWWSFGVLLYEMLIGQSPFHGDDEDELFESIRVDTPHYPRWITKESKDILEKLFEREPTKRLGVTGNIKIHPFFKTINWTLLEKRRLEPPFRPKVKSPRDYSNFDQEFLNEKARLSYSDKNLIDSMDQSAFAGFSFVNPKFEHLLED

## CC(=O)Nc1ccc(O)cc1CCCC[C@@H]1C[C@@H]2C[C@@]3(O[C@H](CCC3(C)C)CC(=O)O[C@@H](CO)CC(=O)O2)O1
[1]
  GI50: > 100 µM
St-4
  GI50: > 100 µM
DMS-273
  GI50: 43.7 µM
OVCAR-5
  GI50: > 100 µM
[2]
  GI50: > 100 µM
NCI-H460
  GI50: > 100 µM
[3]
  GI50: > 100 µM
NCI-H522
  GI50: > 100 µM
DU-145
  GI50: > 100 µM
[4]
  GI50: > 100 µM
SF-539
  GI50: > 100 µM
SNB-78
  GI50: > 100 µM
[5]
  Ki: 8.7 µM
HCT-15
  GI50: > 100 µM
OVCAR-8
  GI50: > 100 µM
PC-3
  GI50: > 100 µM
[6]
  logP: 2.3
SK-OV-3
  GI50: > 100 µM
U-251
  GI50: > 100 µM
MKN-28
  GI50: 87.1 µM
SF-295
  GI50: 60.3 µM
KM12
  GI50: > 100 µM
[7]
  viability at 0.1 µM: 60%
[8]
  viability at 1 µM: 60%
HCT-116
  GI50: > 100 µM
NCI-H226
  GI50: 53.7 µM
[9]
  GI50: 72.4 µM
MDA-MB-231
  GI50: > 100 µM
ACHN
  GI50: > 100 µM
NCI-H23
  GI50: > 100 µM
DMS-114
  GI50: 55 µM
MKN-45
  GI50: > 100 µM
LOX IMVI
  GI50: 74.1 µM
MKN-74
  GI50: 70.8 µM
[10]
  GI50: > 100 µM
MCF7
  GI50: > 100 µM
Human gammaherpesvirus 4 [11]
  Activity: 2.1%
A549
  GI50: > 100 µM
SNB-75
  GI50: > 100 µM
[12]
  Ki: 0.69 µM
OVCAR-4
  GI50: > 100 µM
OVCAR-3
  GI50: > 100 µM
MKN-7
  GI50: > 100 µM
SF-268
  GI50: > 100 µM
HT-29
  GI50: > 100 µM
Human gammaherpesvirus 4 [13]
  Activity: 2%
